According to ChEMBL document CHEMBL3259739, “Synthesis and structure-activity relationship of trisubstituted thiazoles as Cdc7 kinase inhibitors” (Eur J Med Chem, 2014):
pIC50: −log10 of the molar value. Activity calls are given as the source filed them.

Legend:
[1] = Efflux ratio of permeability of the compound in pig LLC-PK1 cells; format: ADME, cell-based, Sus scrofa
[2] = molecular target: T1, CDC7/DBF4 (Cell division cycle 7-related protein kinase/Activator of S phase kinase) (Homo sapiens, UniProt O00311); experiment: Inhibition of Cdc7/Dbf4 (unknown origin) using 0.047 uM of ATP as substrate by AlphaScreen assay; format: protein-complex assay
In short: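 Mechanism-of-action AlphaScreen run with 6 nM Cdc7/Dbf4 and 10 nM biotinylated MCM2 substrate. […] Reaction time was 2 h. Phospho-Ser53 MCM2 was read by antibody-bound acceptor beads with streptavidin donor beads. Rates and Ki were fitted to a competitive inhibition model.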

[3] = Apparent permeability of the compound in pig LLC-PK1 cells; format: ADME, cell-based, Sus scrofa
[4] = molecular target: Epidermal growth factor receptor (Homo sapiens) (UniProt P00533); experiment: Inhibition of EGFR (unknown origin) at 1 uM relative to control; values are per cent of control
[5] = molecular target: T1, CDC7/DBF4 (Cell division cycle 7-related protein kinase/Activator of S phase kinase); experiment: Inhibition of Cdc7/Dbf4 (unknown origin) using 3 uM of ATP as substrate by AlphaScreen assay; format: protein-complex assay
rat MDR1 = experiment: Efflux ratio of permeability of the compound in pig LLC-PK1 cells expressing rat MDR1; format: ADME, cell-based, Sus scrofa
[6] = molecular target: CDC7/DBF4 (Cell division cycle 7-related protein kinase/Activator of S phase kinase) (Homo sapiens) (UniProt Q9UBU7+O00311); experiment: Competitive inhibition of Cdc7/Dbf4 (unknown origin) using ATP as substrate by Michaelis-Menton/double-reciprocal plot analysis; format: protein-complex assay
In short: (§1)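 AlphaScreen with 6 nM Cdc7/Dbf4 and 10 nM biotinylated His/avitag MCM2 (aa1-467) substrate. Phospho-Ser53 MCM2 detected with antibody-bound Protein A acceptor and streptavidin donor beads. Rates fitted by Michaelis–Menten and double-reciprocal plots.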

[7] = molecular target: Serine/threonine-protein kinase MARK1 (Homo sapiens) (UniProt Q9P0L2); experiment: Inhibition of MARK1 (unknown origin) at 1 uM relative to control; values are per cent of control
HCT-116 [8] = experiment: Cytotoxicity against human HCT116 cells assessed as cell viability after 2 days by Cell Titer-glo assay; format: functional, cell-based; settings: HCT-116, 48 h
CDK9/cyclin T1 = CDK9/cyclin T1 (Homo sapiens, UniProt P50750); experiment: Inhibition of CDK9/Cyclin-T1 (unknown origin) by homogeneous time-resolved fluorescence assay; format: protein-complex assay
In short: (§2)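 Counter-screens by HTRF kinase assays: CDK1/Cyclin B and CDK4/Cyclin D1 in HTRF format, CDK9/Cyclin T1 with a 4eBP1 ULight substrate, and the CK2 tetramer with a TopoII ULight substrate.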

HCT-116 [9] = experiment: Induction of apoptosis in human HCT116 cells assessed as activation of caspase 3/7; format: functional, cell-based
[10] = molecular target: Casein kinase I isoform delta (Homo sapiens, UniProt P48730); experiment: Inhibition of CK1delta (unknown origin) by TR-FRET assay
In short: (§3)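 CK1 isoform inhibition measured in Lance TR-FRET kinase assays, reported as IC50.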

Casein kinase II = Casein kinase II (Homo sapiens, UniProt P19784+P67870+P68400); experiment: Inhibition of CK2 (unknown origin) by homogeneous time-resolved fluorescence assay; format: protein-complex assay; in short: as §2
[11] = Inhibition of CK1gamma (unknown origin) by TR-FRET assay; parameters: species or system Homo sapiens; in short: as §3
[12] = molecular target: T1, CDC7/DBF4 (Cell division cycle 7-related protein kinase/Activator of S phase kinase); experiment: Inhibition of Cdc7/Dbf4 in human HCT116 cells assessed as reduction of MCM2 phosphorylation after 14 hrs; format: cell-based, HCT-116
In short: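 HCT-116 cells were exposed to inhibitor across a 22-point dose response for 14 h. They were then immunostained for phospho-serine MCM2 using an Alexa Fluor 488 secondary, with a Hoechst nuclear counterstain. The percentage of cells with phospho-MCM2 signal above a threshold was scored by high-content imaging, and IC50 values were derived from that.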

[13] = molecular target: Cyclin-dependent kinase 1/cyclin B1 (Homo sapiens, UniProt P06493); experiment: Inhibition of CDK1/Cyclin-B (unknown origin) by homogeneous time-resolved fluorescence assay; format: protein-complex assay; in short: as §2
HCT-116 [14] = experiment: Inhibition of DNA synthesis in human HCT116 cells after 2 days by BrdU incorporation assay; format: functional, cell-based; settings: HCT-116, 48 h
[15] = molecular target: Cyclin-dependent kinase 4/cyclin D1 (Homo sapiens, UniProt P11802); experiment: Inhibition of CDK4/Cyclin-D1 (unknown origin) by homogeneous time-resolved fluorescence assay; format: protein-complex assay; in short: as §2
[16] = molecular target: Serine/threonine-protein kinase pim-1 (Homo sapiens, UniProt P11309); experiment: Inhibition of Pim1 (unknown origin) by homogeneous time-resolved fluorescence assay
In short: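 Pim1 counter-screened biochemically with a homogeneous time-resolved fluorescence (HTRF) kinase assay.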

[17] = Intrinsic clearance in mouse liver microsomes at 1 uM after 30 mins by reverse phase HPLC analysis in presence of NADPH; format: ADME; settings: read-out: CLH
In short: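 Reactions were stopped with MeCN after 0 or 30 min. Samples were analysed by reverse-phase HPLC–tandem MS to give intrinsic clearance (µl/min/mg).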

[18] = molecular target: Casein kinase I isoform alpha (Homo sapiens, UniProt P48729); experiment: Inhibition of CK1alpha (unknown origin) by TR-FRET assay; in short: as §3
Mus musculus [19] = experiment: Inhibition of Cdc7/Dbf4 in NCR nude mouse xenografted with human HCT116 cells assessed as reduction of phosphorylated MCM2 level in tumor at 50 mg/kg, iv after 6 hrs; format: functional; settings: HCT-116, 6 h
In short: (§4)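 Female athymic NCR/nu mice, 4–6 weeks old, bearing subcutaneous HCT-116 xenografts (5 × 10^6 cells in Matrigel) grown to about 250 mm3. Single iv dose formulated in 20% HPbCD, 1% HPMC, 1% PluronicF68, pH7 at 10 mg/ml; three mice per group. Tumors were homogenized in Tris lysis buffer with protease and phosphatase inhibitors. MSD capture with total MCM2 antibody, then phospho-Ser53 or total MCM2 detection by chemiluminescence; inhibition taken from the phospho/total ratio.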

[20] = Apparent oral clearance in Sprague-Dawley rat at 5 mg/kg, po; format: ADME, organism-based; parameters: dose 5 mg/kg, route oral; settings: in vivo
Mus musculus [21] = experiment: Inhibition of Cdc7/Dbf4 in NCR nude mouse xenografted with human HCT116 cells assessed as reduction of phosphorylated MCM2 level in tumor at 150 mg/kg, iv after 6 hrs; format: functional; settings: HCT-116, 6 h; in short: as §4
[22] = molecular target: T1, CDC7/DBF4 (Cell division cycle 7-related protein kinase/Activator of S phase kinase); experiment: Inhibition of Cdc7/Dbf4 (unknown origin) using 27 uM of ATP as substrate by AlphaScreen assay; format: protein-complex assay
Plasma = experiment: Unbound plasma concentration in NCR nude mouse xenografted with human HCT116 cells at 150 mg/kg, iv after 6 hrs; format: ADME, organism-based, HCT-116; parameters: dose 150 mg/kg, route intravenous; settings: in vivo
In short: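 HCT-116 xenograft NCR/nu mice (three per group) were given a single iv dose in 20% HPbCD, 1% HPMC, 1% PluronicF68, pH7 at 10 mg/ml. Plasma collected at the time points was measured by LC/MS. Values were converted to unbound concentrations using percent plasma protein binding in mouse serum.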

[23] = molecular target: T1, CDC7/DBF4 (Cell division cycle 7-related protein kinase/Activator of S phase kinase); experiment: Inhibition of Cdc7/Dbf4 (unknown origin) using 0.025 uM of ATP as substrate by AlphaScreen assay; format: protein-complex assay
[24] = molecular target: T1, CDC7/DBF4 (Cell division cycle 7-related protein kinase/Activator of S phase kinase); experiment: Inhibition of Cdc7/Dbf4 (unknown origin) using 0.012 uM of ATP as substrate by AlphaScreen assay; format: protein-complex assay; in short: as §1
[25] = molecular target: T1, CDC7/DBF4 (Cell division cycle 7-related protein kinase/Activator of S phase kinase); experiment: Inhibition of Cdc7/Dbf4 (unknown origin) using 9 uM of ATP as substrate by AlphaScreen assay; format: protein-complex assay
[26] = molecular target: T1, CDC7/DBF4 (Cell division cycle 7-related protein kinase/Activator of S phase kinase); experiment: Inhibition of Cdc7/Dbf4 (unknown origin) using 2 uM of ATP as substrate by AlphaScreen assay; format: protein-complex assay

Row | residual activity [4] [%] | residual activity [7] [%] | Structure (SMILES) | pIC50 (HCT-116 [8]) | pIC50 (CDK9/cyclin T1) | pIC50 (HCT-116 [9]) | pIC50 [10] | pIC50 (Casein kinase II) | pIC50 [11] | pIC50 [12] | pIC50 [13] | pIC50 (HCT-116 [14]) | pIC50 [15] | pIC50 [16] | microsomal CLint at 1 µM [17] [µL/min/mg] | pIC50 [18] | also measured
1 | 78 | 100 | CCOC(=O)c1sc(-c2ccncc2)nc1O |  |  |  |  |  |  |  |  |  |  |  |  |  | efflux ratio [1]: 1; pIC50 [2]: 6.39; Papp [3]: ≥ 8.9 ×10⁻⁶ cm/s; pIC50 [5]: 6.38; efflux ratio (rat MDR1): 1; inhibition [6]: Active
2 | 81 | 100 | COc1ccc(-c2nc(-c3ccnc(N)n3)sc2C(N)=O)c(Cl)c1 | 5.34 | 6.14 | < 4.30 | 6.98 | 4.19 | 5.72 | 6.06 | < 4.30 | 5.16 | < 4.30 | < 6.00 | 155 | 6.26 | 

Row | Structure (SMILES) | residual activity [4] [%] | residual activity [7] [%] | pIC50 (HCT-116 [8]) | pIC50 (CDK9/cyclin T1) | pIC50 (HCT-116 [9]) | pIC50 [10] | pIC50 (Casein kinase II) | pIC50 [11] | pIC50 [12] | pIC50 [13] | pIC50 (HCT-116 [14]) | pIC50 [15] | pIC50 [16] | microsomal CLint at 1 µM [17] [µL/min/mg] | pIC50 [18] | also measured
3 | NC(=O)c1sc(-c2ccnc(N)n2)nc1-c1ccc(Cl)cc1Cl | 100 | 100 | 5.38 | 6.13 | < 4.30 | 7.08 | 4.54 | 6.12 | 6.30 | < 4.30 | 5.59 | < 4.30 | < 6.00 | 57 | 6.16 | inhibition in vivo at 50 mg/kg (Mus musculus [19]): 20%; CL/F [20]: 1050 mL/min/kg; inhibition in vivo at 150 mg/kg (Mus musculus [21]): 31%; pIC50 [22]: 7.36; Cp(f) (Plasma): > 1000 nM; pIC50 [23]: 7.40; pIC50 [24]: 7.77; pIC50 [25]: 7.74; pIC50 [26]: 8.00
